The source made the active and inactive calls. The rule behind the calls is not given here.
Tests used:
Rattus norvegicus [1] = experiment: % decrease in blood pressure after 24 hours at a dose of 1 mg/kg in male rats by using Furosemide-treated spontaneous hypertensive model; type: functional
In short: (§1)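 Male SHR, 20-24 weeks old, pretreated with furosemide 10 mg/kg sc at 22 and 4 h before the experiment; compound dosed orally. Arterial pressure was recorded from an indwelling femoral artery catheter with on-line blood pressure and heart rate analysis. Read-out is % fall in blood pressure at 4 h and at 24 h, ±SEM, with number of rats.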

Rattus norvegicus [2] = experiment: % decrease in blood pressure after 4 hours at a dose of 1 mg/kg in male rats by using Furosemide-treated spontaneous hypertensive model; type: functional; in short: as §1
Rattus norvegicus [3] = experiment: % decrease in blood pressure after 4 hours at a dose of 1 mg/kg in male rats by using Furosemide-treated spontaneous hypertensive model; IA means inactive; type: functional, organism-based; set-up: dose 1 mg/kg; in short: as §1
[4] = target: T1, Type-1 angiotensin II receptor A (Rattus norvegicus, UniProt P25095); experiment: Binding affinity against angiotensin II receptor from rat liver
T1 sequence (P25095 whole entry): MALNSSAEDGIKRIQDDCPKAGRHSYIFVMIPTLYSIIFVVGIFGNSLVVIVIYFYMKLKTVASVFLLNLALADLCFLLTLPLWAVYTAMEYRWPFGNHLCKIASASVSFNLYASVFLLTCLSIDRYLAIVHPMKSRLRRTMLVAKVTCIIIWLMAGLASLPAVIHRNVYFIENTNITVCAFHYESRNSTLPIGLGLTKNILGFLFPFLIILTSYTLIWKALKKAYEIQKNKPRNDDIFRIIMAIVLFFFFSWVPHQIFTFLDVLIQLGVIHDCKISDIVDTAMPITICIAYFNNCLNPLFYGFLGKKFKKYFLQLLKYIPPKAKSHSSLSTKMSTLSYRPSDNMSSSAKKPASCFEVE
In short: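 Rat liver membranes were incubated with [125I]-saralasin to measure angiotensin II type 1 receptor binding. Nonspecific binding was defined with 1 µM angiotensin.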

Rattus norvegicus [5] = experiment: % decrease in blood pressure after 4 hours in male rats at a dose of 10 mg/kg by using Renal artery hypertensive model; type: functional
In short: (§2)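 Male Sprague-Dawley rats (300-350 g) were made hypertensive by renal artery ligation and used on day 6 or 7 after ligation. Arterial pressure was measured from an indwelling femoral artery catheter, with blood pressure and heart rate recorded on line. Read-out is % decrease in blood pressure at 4 h, ±SEM, with number of rats.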

Rattus norvegicus [6] = experiment: % decrease in blood pressure after 4 hours at a dose of 30 mg/kg in male rats by using Renal artery hypertensive model; type: functional; in short: as §2

Row | Structure (SMILES) | Decrease in blood pressure (Rattus norvegicus [1]) [%] | Decrease in blood pressure (Rattus norvegicus [2]) [%] | Decrease in blood pressure (Rattus norvegicus [3]) | Ki [4] [nM] | Decrease in blood pressure (Rattus norvegicus [5]) [%] | Decrease in blood pressure (Rattus norvegicus [6]) [%]
1 | CCCN(Cc1ccc(-c2ccccc2-c2nn[nH]n2)cc1)c1nc(C)cnc1C(=O)O | 18 | 2 |  |  |  | 
2 | CCCN(Cc1ccc(-c2ccccc2-c2nn[nH]n2)cc1)c1ncccc1C(=O)OC |  |  | inactive |  |  | 
3 | C=CCN(Cc1ccc(-c2ccccc2-c2nn[nH]n2)cc1)c1ncccc1C(=O)O | 31 | 13 |  |  |  | 
4 | CCCN(Cc1ccc(-c2ccccc2-c2nn[nH]n2)cc1)c1nc(C)ncc1C(=O)O |  |  |  | 2.78 | 15 | 18
5 | CCOC(=O)c1cnc(CC)nc1NCc1ccc(-c2ccccc2-c2nn[nH]n2)cc1 |  |  |  | 20.6 | 14 | 32

Source: ChEMBL document CHEMBL1126796, “2-(Alkylamino)nicotinic acid and analogs. Potent angiotensin II antagonists” (J Med Chem, 1993)
